MEKK2 WT-MEK5 = raises or lowers MEK5 binding to wildtype human MEKK2 PB1 domain; Q9Y2U5; binding response (% of control), % at 10 µM; hit rate 1.1% among 290,000; bead flow cytometry, Alexa488-MEK5 binding to MEKK2 WT; actives lie on both sides; in the data active means binding response below about 67% or above about 130%
MEKK2 mut-MEK5 = signal of MEK5 binding to mutant human MEKK2 PB1 domain; bead flow cytometry, Alexa488-MEK5 binding to MEKK2 mutant; hit rate 0.35% among 290,000; percent response, % at 10 µM; in the data active means percent response above about 24%, passing the limit was not always enough
UBC13 polyUb = inhibitors of human UBC13 polyubiquitin chain formation; P61088; TR-FRET; inhibition, % at 20 µM; hit rate 0.47% among 330,000; AID 485273; in the data active means inhibition above about 45%, passing the limit was not always enough
Target sequence (P61088 whole entry, looked up): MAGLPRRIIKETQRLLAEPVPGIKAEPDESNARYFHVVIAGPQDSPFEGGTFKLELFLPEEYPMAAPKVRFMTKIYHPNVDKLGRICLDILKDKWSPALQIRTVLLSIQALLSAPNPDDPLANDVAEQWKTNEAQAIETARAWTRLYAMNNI
MEKK3 PB1 HTS = raises or lowers MEK5 binding to the human MEKK3 PB1 domain. Q99759. bead-based flow cytometry, Alexa488-MEK5 binding to MEKK3; actives lie on both sides; 0 = blocked by unlabeled MEK5, 100 = vehicle. binding response (% of control), % at 10 µM. hit rate 1.4% among 290,000;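 active means binding response more than 3 SD above or below the average of its plate-row segment, actives on both sides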;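 further: Alexa488 bead fluorescence after subtracting the streptavidin-only scavenger bead signal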
Apaf1 inhib = blocks human Apaf-1 apoptosome activity | O14727 | hit rate 0.71% among 330,000 | AID 489030 | reconstituted apoptosome caspase-3 activity, DEVD-Rh110 fluorescence | inhibition, % at 20 µM; active means inhibition of at least 40% at 20 µM;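 further: plate controls were DMSO wells for no effect and DEVD-CHO caspase inhibitor wells for full effect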
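Material: biochemical Apaf-1 apoptosome reconstitution. Medium: Hepes buffer, pH 7.5. Also added: cytochrome c activation, bis-DEVD rhodamine 110 substrate. Timing: 30 min compound preincubation, 50 min activation, room temperature. Measured by: rhodamine 110 fluorescence at Ex 480/Em 540 nm.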
UCH37 DUB inh = inhibitors of human deubiquitinating enzyme UCH37; inhibition, % (no concentration beside the values); hit rate 0.33% among 330,000; AID 588478; purified proteasome/UCH37, Ub-AMC cleavage fluorescence;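 active means mean inhibition over replicate wells above about 20%, limit read from the data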;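 further: 0% = compound-free wells with enzyme and 100% = wells lacking proteasome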
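Material: human UCH37 enzyme supplied as purified proteasome complex. Measure: % inhibition of Ub-AMC cleavage fluorescence. Medium: pH 7.4 Tris-HCl (50 mM) with ovalbumin, ATP-MgCl2, DTT. Times: 30 min preincubation with enzyme, 25 min cleavage at room temperature. Detection: AMC fluorescence intensity at 355/460 nm.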
MEKK2wt confirm = raises or lowers MEK5 binding to wildtype human MEKK2, retest; shares compounds with MEKK3 PB1 HTS; bead flow cytometry, Alexa488-MEK5 binding to MEKK2 WT; actives lie on both sides; binding response (% of control), % at 10 µM; hit rate 2.4% among 5,900; in the data active means binding response below about 16% or above about 210%; inactive means in between
MEKK2mut-MEK5 = signal of MEK5 binding to mutant human MEKK2, retest | shares compounds with MEKK3 PB1 HTS | bead flow cytometry, Alexa488-MEK5 binding to MEKK2 mutant | percent response, % at 10 µM | hit rate 2% among 5,900; in the data active means percent response mostly above about 71%, no sharp cut-off; inactive means mostly below about 38%;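 further: higher means compound restores mutant binding toward wildtype level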
MEKK3 confirm = MEKK3-MEK5 PB1 inhibition, single concentration confirmation | shares compounds with MEKK3 PB1 HTS | bead flow cytometry, Alexa488-MEK5 binding to MEKK3; stronger effect = lower value | binding response (% of control), % at 10 µM | hit rate 1.8% among 5,900 | AID 1894;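 active means binding response below 72% of control, or above a set upper limit, though filed actives all read lower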;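 further: 100% = DMSO only wells and 0% = binding blocked by excess unlabeled MEK5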
Casp3 UBC13 ctr = caspase-3 inhibition (UBC13 counter-screen); shares compounds with UBC13 polyUb; Recombinant caspase-3, Caspase-Glo 3/7 luminescence, 60 min; inhibition, % at 20 µM; hit rate 4% among 1,400; AID 488856;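 active means mean inhibition across replicates above about 26%, limit read from the data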;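 further: plate controls were DMSO with caspase-3 for no effect and DMSO wells lacking enzyme for full effect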
Target sequence (P42574 whole entry, looked up): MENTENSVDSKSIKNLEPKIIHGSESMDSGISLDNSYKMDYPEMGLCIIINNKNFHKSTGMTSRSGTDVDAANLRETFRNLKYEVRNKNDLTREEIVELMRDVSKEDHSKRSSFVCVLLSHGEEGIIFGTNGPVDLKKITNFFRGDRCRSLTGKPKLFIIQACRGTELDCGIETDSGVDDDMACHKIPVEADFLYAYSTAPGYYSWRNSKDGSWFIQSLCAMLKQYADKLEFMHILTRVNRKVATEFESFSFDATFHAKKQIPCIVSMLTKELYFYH
UBC13 confirm = confirmation of human UBC13 polyubiquitin inhibitors; shares compounds with UBC13 polyUb; UBC13 polyubiquitination, TR-FRET, biochemical; AID 488859; hit rate 68% among 1,400; inhibition, % at 10 µM; in the data active means inhibition above about 45%
Apaf-1 inh conf = confirmation of Apaf-1 inhibitors. shares compounds with Apaf1 inhib. reconstituted apoptosome, caspase-3 DEVD-Rh110 fluorescence. inhibition, % at 20 µM. hit rate 25% among 1,800;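 active means mean inhibition of at least 40% at 20 µM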;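 further: plate controls were DMSO wells for no effect and DEVD-CHO caspase inhibitor control wells for full effect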
Rh110 quench = counter-screen for Apaf-1 inhibitors: fluorescence interference | 1,800 tested, under 10 active | activation (fluorescence interference), % at 20 µM | Rh110 fluorescence interference, quenched caspase reaction | shares compounds with Apaf1 inhib;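 active means signal rise of 40% or more at 20 µM, treated as a fluorescence artifact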
Fluor interf inh = counter-screen for Apaf-1 inhibitors: fluorescence interference, dose response | shares compounds with Apaf1 inhib | fluorescence interference counterscreen, Apaf-1 assay format | IC50, µM | 460 tested, under 10 active; call rule not given here
The depositor's hits bear a star; . = not tested or not shown; [ ] = dose if it differs, or a comment. Hits are enriched below; roughly 3% of the tested compounds scored in any of these assays.

SMILES	MEKK2 WT-MEK5	MEKK2 mut-MEK5	UBC13 polyUb	MEKK3 PB1 HTS	Apaf1 inhib	UCH37 DUB inh	MEKK2wt confirm	MEKK2mut-MEK5	MEKK3 confirm	Casp3 UBC13 ctr	UBC13 confirm	Apaf-1 inh conf	Rh110 quench	others
O=C(NCCc1ccccc1)c1n[nH]c(=O)c2ccccc12	89	-12	2	97	-3	1	.	.	.	.	.	.	.
CCOC(=O)c1cccc(NC(=O)CCc2ccccc2)c1	66	-11	6	56	3	3	.	.	.	.	.	.	.
CCCCCCCCCC[N+](C)(C)CC/C=C1/c2ccccc2Sc2ccc(Cl)cc21	291*	147*	107*	108	81*	.	321*	172*	115	-2	119*	88*	36	Fluor interf inh=>100
CCOC(=O)CCc1c(C)c2ccc(OCc3cc([N+](=O)[O-])ccc3OC)c(C)c2oc1=O	102	0	2	99	4	.	.	.	.	.	.	.	.
CCc1cccc(CC)c1NC(=O)Cn1c(-c2ccc(F)cc2)noc1=O	107	5	0	106	4	4	.	.	.	.	.	.	.
O=C(NCCCN1CCc2ccccc2C1)C1CCN(c2nnc(-n3cccc3)s2)CC1	219*	55*	32	115	51*	5	186	62	113	.	.	24	9
C[C@@H](CN1C2=NC[C@H](Cc3ccccc3)N2C[C@H]1Cc1ccc(O)cc1)NC(=O)CCC1CCCCC1	146*	25	66*	109	41*	4	139	33	110	0	41	12	9
CCC(C)(C)c1ccc(OCCCC[n+]2ccccc2)c(C(C)(C)CC)c1	185*	41	66*	109	51*	6	199	65	110	-3	98*	31	17
CN(C)CC/C=C1\c2ccccc2Sc2ccc(Cl)cc21	164*	17	12	72*[inhibitor]	49*	0	136	16	99	.	.	16	6
Cc1cc(Cl)ccc1NC(=O)CCCN1C(=O)CCC1=O	104	4	2	102	-2	0	.	.	.	.	.	.	.
Cc1ccc(S(=O)(=O)NCc2ccc3c(c2)cc(C)n3C)cc1	51*[inhibitor]	-15	9	71*[inhibitor]	51*	1	62	-9	82	.	.	4	11
O=C(NCCN1CCOCC1)c1cc(Cl)ccc1[N+](=O)[O-]	103	13	-11	103	5	.	.	.	.	.	.	.	.
Cc1ccc2nc(-c3ccc(NC(=S)NC4CC(C)(C)NC(C)(C)C4)cc3)sc2c1	235*	74*	91*	107	50*	-34	218*	90*	92	11	96*	42*	10	Fluor interf inh=>100
CCOC(=O)C1=C(COC(=O)COc2ccc(Br)cc2)NC(=O)NC1C (stereo not given)	.	.	-5	.	12	3	.	.	.	.	.	.	.

Source: PubChem (several laboratories)
